Only some compounds are listed: those with a hit (about 0.73% of all), similar ones and a draw of the others.
Keap1-Nrf2 PPI – Keap1-Nrf2 protein-protein interaction inhibitors, primary screen, biochemical, fluorescence polarization, single point. Kelch-like ECH-associated protein 1 (Homo sapiens), Q14145. inhibition, % at 9.4 µM. hit rate 0.15% among 340,000. Keap1 Kelch-Nrf2 peptide fluorescence polarization, 1536-well; in the data active = inhibition above about 12%;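 also: human Keap1 Kelch domain with fluorescein labeled Nrf2 9mer peptide probe; higher means more block of Keap1 binding to Nrf2 peptide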
DDE Tn7 FP inh – inhibitors of Tn7 peptide binding to fibrin DD(E), primary screen, biochemical, fluorescence polarization, human fibrin, Tn7 probe; inhibition, % at 8.3 µM; hit rate 0.13% among 370,000; FP displacement of FITC-Tn7 peptide from fibrin DD(E); 0% = median of compound wells per plate;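 active = inhibition above the mean of compounds falling within the control limits plus 3 SD of them, cut at about 14% in these data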
Target sequence (P02675 whole entry, looked up): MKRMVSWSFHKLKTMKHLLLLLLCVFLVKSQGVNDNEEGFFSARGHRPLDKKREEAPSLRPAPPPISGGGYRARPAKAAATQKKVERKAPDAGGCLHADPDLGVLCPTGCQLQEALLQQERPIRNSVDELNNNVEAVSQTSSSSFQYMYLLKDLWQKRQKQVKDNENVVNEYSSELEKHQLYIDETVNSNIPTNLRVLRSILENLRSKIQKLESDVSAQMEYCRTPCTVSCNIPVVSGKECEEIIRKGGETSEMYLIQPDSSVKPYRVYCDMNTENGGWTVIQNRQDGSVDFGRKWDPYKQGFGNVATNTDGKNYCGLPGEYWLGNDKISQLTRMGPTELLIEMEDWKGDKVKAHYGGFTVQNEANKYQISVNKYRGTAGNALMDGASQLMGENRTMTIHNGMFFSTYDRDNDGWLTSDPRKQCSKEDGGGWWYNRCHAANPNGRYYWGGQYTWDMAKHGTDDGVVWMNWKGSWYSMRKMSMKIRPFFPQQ
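Assay system: human fibrin DD(E) protein / Input: 2 µM fibrin DD(E) / Benchmarks: high control of 10 µM Aha-Tn7 peptide / Measured by: fluorescence polarization of the labelled Tn7 tracer / Medium: Tris buffer with calcium and detergent, pH 7.8 / Timing: 10 min compound pre-incubation, 3 h probe incubation at room temperature / Repeats: one replicate per compound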
C-LANA FP – inhibitors of KSHV C-LANA binding to DNA, primary screen, biochemical, fluorescence polarization, FAM-LBS DNA, MBP-C-LANA, single point; Kaposi's sarcoma herpesvirus LANA C-terminal domain (residues 932-1162) DNA binding; inhibition, % at 9 µM; hit rate 0.078% among 340,000; AID 504423, 2011;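 active = highest replicate inhibition at or above 60% at 9 µM, even if other replicates fall short; inactive = all replicates below 60% inhibition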
Tn6 DDE FP – inhibitors of Tn6 peptide binding to fibrin DD(E), primary screen, biochemical, fluorescence polarization, human fibrin, Tn6 probe; Fibrinogen beta chain (Homo sapiens), P02675; Fibrin DD(E) TRITC-Tn6 fluorescence polarization displacement; inhibition, % at 8.3 µM; hit rate 0.21% among 370,000; AID 720509, 2013;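 active = inhibition above a per-campaign cutoff: mean of compounds within control limits plus 3 SD, cut at about 15% in these data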
RTF Ca sens inh – cardiac RTF calcium sensitivity inhibitors, primary screen, biochemical, IANBD-TnC fluorescence, EC70 calcium | IANBD-labeled cardiac RTF, Ca2+ fluorescence | Troponin I, cardiac muscle (Homo sapiens) + Troponin T, cardiac muscle (Homo sapiens) + … | hit rate 0.12% among 340,000 | inhibition, % at 7.15 µM;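 active = inhibition above the mean inhibition of all tested compounds plus 3 SD, cut at about 17% in these data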;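 also: assay run at fixed EC70 calcium of 1.6 mM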
RTF Ca sens act – cardiac RTF calcium sensitivity activators, primary screen, biochemical, IANBD-TnC fluorescence, EC20 calcium; IANBD-labeled TnC RTF fluorescence at EC20 calcium; 0% EC20 calcium, 100% full calcium; activation, % at 7.2 µM; hit rate 0.24% among 340,000; AID 493008, 2010;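 active = activation above the mean over all tested compounds plus 3 SD, cut at about 30% in these data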;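 also: rise in fluorescence read as greater calcium sensitivity of cardiac thin filaments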
DDE Tn7 confirm – inhibitors of Tn7 peptide binding to fibrin DD(E), confirmation, biochemical, fluorescence polarization, human fibrin, Tn7 probe; inhibition, % at 8.3 µM; FP displacement of TRITC-Tn7 peptide from DD(E); 0% set at plate's compound-well median; shares compounds with DDE Tn7 FP inh; hit rate 5% among 460;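 active = inhibition above the campaign cutoff, the mean of compounds within control limits plus 3 SD, cut at about 14% in these data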;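 also: displacers lower polarization since freed probe rises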
DDE Tn7 FP ctr – DD(E)-Tn7 binding inhibition, counter-screen. shares compounds with DDE Tn7 FP inh. fibrin DD(E), TRITC-Tn7 probe displacement, fluorescence polarization. inhibition, % at 8.3 µM. hit rate 3% among 460;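 active = inhibition above the cutoff, the mean of compounds lying between the control bounds plus 3 SD of those compounds, cut at about 17% in these data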
Numbers stand for hits; – = inactive; · = not tested or not shown.

SMILES	Keap1-Nrf2 PPI	DDE Tn7 FP inh	C-LANA FP	Tn6 DDE FP	RTF Ca sens inh	RTF Ca sens act	DDE Tn7 confirm	DDE Tn7 FP ctr
Cc1ccc(N/C=C/C(=O)c2ccc(C)cc2)cc1	–	14.7	–	–	–	–	–	–
Cn1c(CN2CCCCC2)nc2cc(NC(=O)c3ccc(F)cc3)ccc21	–	15.4	–	–	–	–	–	–
Cc1ccc(CC(=O)Nc2ccc(F)c([N+](=O)[O-])c2)cc1	–	14.7	–	–	–	–	–	–
O=C(OCCN1C(=O)c2cccc3c(N4CCOCC4)ccc(c23)C1=O)c1ccccc1Cl	55	33	–	–	–	112	–	–
CCOC(=O)C1=Nc2cccc3c(O)ccc1c23	·	45.9	·	–	·	·	21.1	–
C[C@@H](CO)N(Cc1cn(Cc2ccccc2)nn1)S(=O)(=O)c1ccc(F)cc1Br	·	–	·	–	·	·	·	·
COc1ccc(S(=O)(=O)N2CCN(CC(=O)NCCc3cccs3)CC2)cc1	–	15.5	–	–	–	–	–	–
C/C(=C/c1nc(N)n(Cc2ccccc2)c1Cc1ccccc1)Cn1[nH]c(=O)n(-c2ccccc2)c1=O	·	–	·	–	·	·	·	·
O=c1[nH][nH]c2c([N+](=O)[O-])ccc(F)c12	·	–	·	–	·	·	·	·
COc1ccc(-c2cccc3[nH]c4c(c23)CCN2C(=O)[C@H]3[C@H](C)ON(C)[C@H]3C[C@@H]42)cc1	·	–	·	–	·	·	·	·
COCc1cc(N2CCN(C(=O)OC(C)(C)C)C[C@@H]2C)ccc1N1CC[C@@H](O)C1	·	–	·	–	·	·	·	·
Fc1ccc(C2CCCCN2Cc2nc(CC3CC3)no2)cc1 (centres undefined)	–	–	–	–	–	–	·	·
COc1ccc(NC(=O)CN2C(=O)C(C)Oc3ccccc32)cc1OC (centres undefined)	–	14.2	·	–	–	–	–	–
CN(C)C(CNC(=O)c1cc(S(=O)(=O)N(C)c2ccc(F)cc2)ccc1Cl)c1cccs1 (centres undefined)	–	14.6	–	–	–	–	–	–
Cc1nn(C)c(C)c1CCC(=O)O	–	14.3	–	–	–	–	–	–
Cc1ccc(CN2CCCC2(C)C(=O)NC(C)C)cc1 (centres undefined)	·	13.9	·	–	·	·	–	–
O=C(Nc1ccc(F)cc1F)Nc1sccc1-c1nc2ccccc2s1	–	15.3	–	–	–	–	–	–
Cc1cn2c(=O)c3ncn(C4OC(CO)C(O)C4O)c3n(C)c2n1 (centres undefined)	·	–	·	–	·	·	·	·
CC1(c2ccc(Cl)cc2)NC(=O)N(CC(=O)N2CCc3ccccc3C2)C1=O (centres undefined)	–	15.2	–	–	–	–	–	–
COc1ccccc1C(=O)NCC(=O)OCC(=O)Nc1ccc2[nH]c(=O)[nH]c2c1	–	15.4	–	–	–	–	–	–
O=C(Nc1cccc(OC(F)(F)F)c1)c1ccc(-c2cccnc2)c2ccoc12	·	14.0	·	–	·	·	–	–
CCN(CC)c1ccc(NC(=O)CSc2nnc(SCc3ccc(Cl)cc3)s2)cc1	·	–	·	–	·	·	·	·
CCOC(=O)NC(=O)C(/C=N/c1sccc1C(=O)OC)=C(\C)O	–	29	–	–	·	·	–	–
CCOc1ccc(S(=O)(=O)NCCC(=O)NCc2ccco2)cc1	–	–	–	–	–	–	·	·
O=C(COC(=O)c1ccc(Cl)c([N+](=O)[O-])c1)Nc1ccccc1OC(F)F	–	–	–	–	–	–	·	·
